Converted amounts (≈) assume the structure as drawn.
Columns and labels:
[1] = test system: Candida tropicalis; assay: Antifungal activity against Candida tropicalis cgmcc 2.3739 by broth microdilution method; type: functional
Method in brief: (§1)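 Serial twofold-style dilution in growth medium per NCCLS broth microdilution guidelines. Compounds dissolved in DMSO before dilution. Fluconazole and itraconazole served as positive controls. MIC was read as the lowest concentration that prevents visible fungal growth.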

[2] = test system: Candida albicans; assay: Antifungal activity against Candida albicans ATCC SC5314 by broth microdilution method; type: functional; method in brief: as §1
[3] = test system: Cryptococcus neoformans; assay: Antifungal activity against Cryptococcus neoformans cgmcc 2.3161 by broth microdilution method; type: functional; method in brief: as §1
[4] = test system: Aspergillus fumigatus; assay: Antifungal activity against Aspergillus fumigatus GIM 3.524 by broth microdilution method; type: functional; method in brief: as §1
[5] = test system: Candida albicans; assay: Antifungal activity against Candida albicans CPCC 400523 by broth microdilution method; type: functional; method in brief: as §1
[6] = test system: Candida albicans; assay: Antifungal activity against fluconazole-resistant Candida albicans strain 103 by broth microdilution method; type: functional
Method in brief: (§2)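 Broth serial dilution in 96-well plates per NCCLS guidelines; compounds dissolved in DMSO and serially diluted into growth medium; MIC taken as lowest concentration inhibiting visible fungal growth. Fluconazole-resistant clinical C. albicans isolates 100 and 103; fluconazole and itraconazole as positive controls.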

[7] = test system: Candida albicans; assay: Antifungal activity against fluconazole-resistant Candida albicans strain 100 by broth microdilution method; type: functional; method in brief: as §2
[8] = Metabolic stability in human plasma assessed as parent compound remaining at 120 mins; type: ADME, cell-free; details: read-out: Stability
[9] = Metabolic stability in human plasma assessed as parent compound remaining at 60 mins; type: ADME, cell-free; details: read-out: Stability

MIC [1] | MIC [2] | MIC [3] | MIC [4] | MIC [5] | Structure (SMILES) | MIC [6] | MIC [7] | remaining at 2 h [8] | remaining at 1 h [9]
0.0625 µg/mL (≈ 0.158 µM) | 0.0625 µg/mL (≈ 0.158 µM) | 1 µg/mL (≈ 2.53 µM) | > 16 µg/mL | 0.25 µg/mL (≈ 0.632 µM) | CC(C)OC(=O)[C@H](Cn1ccnc1)NC(=O)c1ccc(-c2ccccc2F)cc1 |  |  |  | 
4 µg/mL (≈ 10.5 µM) | > 16 µg/mL | > 16 µg/mL | > 16 µg/mL | > 16 µg/mL | CC(C)COC(=O)[C@H](Cn1ccnc1)NC(=O)c1coc(-c2ccccc2)n1 |  |  |  | 
4 µg/mL (≈ 10.1 µM) | > 16 µg/mL | > 16 µg/mL | > 16 µg/mL | > 16 µg/mL | Cc1cc(C(=O)N[C@@H](Cn2ccnc2)C(=O)OCC(C)C)nn1-c1ccccc1 |  |  |  | 
0.0312 µg/mL (≈ 0.0817 µM) | 0.0625 µg/mL (≈ 0.163 µM) | 0.25 µg/mL (≈ 0.654 µM) | 4 µg/mL (≈ 10.5 µM) | 1 µg/mL (≈ 2.61 µM) | CC(C)COC(=O)[C@H](Cn1ccnc1)NC(=O)c1cc(-c2ccccc2)on1 |  |  |  | 
0.0312 µg/mL (≈ 0.0817 µM) | 0.25 µg/mL (≈ 0.654 µM) | 2 µg/mL (≈ 5.23 µM) | 8 µg/mL (≈ 20.9 µM) | 0.5 µg/mL (≈ 1.31 µM) | Cc1ccc(-c2cc(C(=O)N[C@@H](Cn3ccnc3)C(=O)OC(C)C)no2)cc1 |  |  |  | 
0.0312 µg/mL (≈ 0.078 µM) | 0.5 µg/mL (≈ 1.25 µM) | 0.5 µg/mL (≈ 1.25 µM) | 8 µg/mL (≈ 20 µM) | 2 µg/mL (≈ 4.99 µM) | CC(C)COC(=O)[C@H](Cn1ccnc1)NC(=O)c1cc(-c2ccc(F)cc2)on1 |  |  |  | 
0.0312 µg/mL (≈ 0.0699 µM) | 0.0625 µg/mL (≈ 0.14 µM) | 2 µg/mL (≈ 4.47 µM) | > 16 µg/mL | 0.25 µg/mL (≈ 0.559 µM) | CC(C)OC(=O)[C@H](Cn1ccnc1)NC(=O)c1cc(-c2ccc(Br)cc2)on1 |  |  |  | 
1 µg/mL (≈ 2.64 µM) | 2 µg/mL (≈ 5.28 µM) | 16 µg/mL (≈ 42.3 µM) | > 16 µg/mL | 4 µg/mL (≈ 10.6 µM) | CC(C)OC(=O)[C@H](Cn1ccnc1)NC(=O)c1ccc(-c2ccccc2)nc1 |  |  |  | 
0.25 µg/mL (≈ 0.627 µM) | 2 µg/mL (≈ 5.02 µM) | 16 µg/mL (≈ 40.2 µM) | > 16 µg/mL | 2 µg/mL (≈ 5.02 µM) | Cc1nc(-c2ccccc2)sc1C(=O)N[C@@H](Cn1ccnc1)C(=O)OC(C)C |  |  |  | 
0.125 µg/mL (≈ 0.303 µM) | 0.25 µg/mL (≈ 0.606 µM) | 8 µg/mL (≈ 19.4 µM) | > 16 µg/mL | 1 µg/mL (≈ 2.42 µM) | Cc1nc(-c2ccccc2)sc1C(=O)N[C@@H](Cn1ccnc1)C(=O)OCC(C)C |  |  |  | 
0.125 µg/mL (≈ 0.314 µM) | > 16 µg/mL | 2 µg/mL (≈ 5.02 µM) | > 16 µg/mL | > 16 µg/mL | CC(C)COC(=O)[C@H](Cn1ccnc1)NC(=O)c1nc(-c2ccccc2)cs1 |  |  |  | 
8 µg/mL (≈ 21.7 µM) | > 16 µg/mL | > 16 µg/mL | > 16 µg/mL | > 16 µg/mL | CC(C)OC(=O)[C@H](Cn1ccnc1)NC(=O)c1coc(-c2ccccc2)n1 |  |  |  | 
> 16 µg/mL | > 16 µg/mL | > 16 µg/mL | > 16 µg/mL | > 16 µg/mL | CC(C)OC(=O)[C@H](Cn1ccnc1)NC(=O)c1csc(-c2ccccc2)n1 |  |  |  | 

Structure (SMILES) | MIC [1] | MIC [2] | MIC [3] | MIC [4] | MIC [5] | MIC [6] | MIC [7] | remaining at 2 h [8] | remaining at 1 h [9]
CC(C)COC(=O)[C@H](Cn1ccnc1)NC(=O)c1cc(-c2ccccc2F)on1 | 0.0312 µg/mL (≈ 0.078 µM) | 0.0312 µg/mL (≈ 0.078 µM) | 0.25 µg/mL (≈ 0.624 µM) | 4 µg/mL (≈ 9.99 µM) | 0.125 µg/mL (≈ 0.312 µM) | 0.5 µg/mL (≈ 1.25 µM) | 0.125 µg/mL (≈ 0.312 µM) | 61.4% | 74.6%
